Each block holds one compound with its values, some of them ahead of it.
Tests used:
[1] = test system: rhinovirus A1B; assay: In vitro activity against Rhinovirus type 1B by plaque inhibition assay.; format: functional, organism-based, Enterovirus; details: Rhinovirus A
[2] = test system: rhinovirus A1B; assay: In vitro activity against rhinovirus type 1B was determined by plaque inhibition assay; Inactive at 50 ug/disk, T=Toxic; format: functional, organism-based, Enterovirus
Outline: (§1)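 Rhinovirus 1B plaque inhibition run on M-HeLa cell monolayers, with compound applied on disks at 50 µg/disk. Compounds active or slightly active at this level went on to a plaque reduction assay for the 50% inhibitory concentration.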

[3] = test system: Enterovirus; assay: Inhibitory concentration measured against Rhinovirus serotype 31; format: functional, organism-based
[4] = test system: Enterovirus; assay: Inhibitory concentration measured against Rhinovirus serotype 9; format: functional, organism-based
[5] = test system: Enterovirus; assay: Inhibitory concentration measured against Rhinovirus serotype 15; format: functional, organism-based
[6] = test system: Enterovirus; assay: Inhibitory concentration measured against Rhinovirus serotype 12; format: functional, organism-based
[7] = test system: Enterovirus; assay: Inhibitory concentration measured against Rhinovirus serotype 16; format: functional, organism-based
[8] = test system: Enterovirus; assay: Inhibitory concentration measured against Rhinovirus serotype 19; format: functional, organism-based
[9] = test system: Enterovirus; assay: Inhibitory concentration measured against Rhinovirus serotype 4; format: functional, organism-based
[10] = test system: Enterovirus; assay: Inhibitory concentration measured against Rhinovirus serotype 3; format: functional, organism-based
[11] = test system: Enterovirus; assay: Inhibitory concentration measured against Rhinovirus serotype 1A; format: functional, organism-based
[12] = test system: Enterovirus; assay: Inhibitory concentration measured against Rhinovirus serotype 1B; format: functional, organism-based
[13] = test system: Enterovirus; assay: Inhibitory concentration measured against Rhinovirus serotype 2; format: functional, organism-based
[14] = test system: Enterovirus; assay: Inhibitory concentration measured against Rhinovirus serotype 5; format: functional, organism-based
[15] = test system: Enterovirus; assay: Inhibitory concentration measured against Rhinovirus serotype 8; format: functional, organism-based
[16] = test system: Enterovirus; assay: Inhibitory concentration measured against Rhinovirus serotype 18; format: functional, organism-based
[17] = test system: Enterovirus; assay: Inhibitory concentration measured against Rhinovirus serotype 29; format: functional, organism-based
[18] = test system: Enterovirus; assay: Inhibitory concentration measured against Rhinovirus serotype 14; format: functional, organism-based
[19] = test system: Enterovirus; assay: Inhibitory concentration measured against Rhinovirus serotype 21; format: functional, organism-based
[20] = test system: Enterovirus; assay: Inhibitory concentration measured against Rhinovirus serotype 13; format: functional, organism-based
[21] = test system: Enterovirus; assay: Percent inhibition of plaque formation of Rhinovirus serotype 18 was measured at 4 uM of the compound; format: functional
[22] = test system: Enterovirus; assay: Percent inhibition of plaque formation of Rhinovirus serotype 8 was measured at 4 uM of the compound; format: functional
[23] = test system: Enterovirus; assay: Inhibitory concentration measured against Rhinovirus serotype 30; format: functional, organism-based
[24] = test system: rhinovirus A1B; assay: In vitro activity against rhinovirus type 1B was determined by plaque inhibition assay; - = Inactive at 50 ug/disk; format: functional, organism-based, Enterovirus; outline: as §1
[25] = test system: Enterovirus; assay: Percent inhibition of plaque formation of Rhinovirus serotype 31 was measured at 2.5 uM of the compound; format: functional
[26] = test system: Enterovirus; assay: Percent inhibition of plaque formation of Rhinovirus serotype 13 was measured at 5 uM of the compound; format: functional
[27] = test system: Enterovirus; assay: Percent inhibition of plaque formation of Rhinovirus serotype 14 was measured at 2.5 uM of the compound; format: functional
[28] = test system: Enterovirus; assay: Percent inhibition of plaque formation of Rhinovirus serotype 29 was measured at 2.5 uM of the compound; format: functional
[29] = test system: Enterovirus; assay: Percent inhibition of plaque formation of Rhinovirus serotype 15 was measured at 2.5 uM of the compound; format: functional
[30] = test system: Enterovirus; assay: Percent inhibition of plaque formation of Rhinovirus serotype 18 was measured at 5 uM of the compound; format: functional

Structure (SMILES): CN(C)c1nc(Cl)nc2c1ncn2Cc1cccc(I)c1
- IC50 [1]: 0.36 µM

Structure (SMILES): CN(C)c1nc(Cl)nc2c1ncn2Cc1cccc(OCc2ccccc2)c1
- IC50 [2]: Toxic

Structure (SMILES): CN(C)c1ncnc2c1ncn2Cc1cccc(Cl)c1
- IC50 [1]: 30.5 µM

Structure (SMILES): CN(C)c1ncnc2c1ncn2Cc1cccc(OCc2ccccc2)c1
- IC50 [1]: 13 µM

Structure (SMILES): Cc1ccc(Cn2cnc3c(N(C)C)nc(Cl)nc32)cc1
- IC50 [3]: 1.6 µM
- IC50 [4]: 2 µM
- IC50 [5]: 3.5 µM
- IC50 [6]: 5.4 µM
- IC50 [7]: 1 µM
- IC50 [1]: 0.08 µM
- IC50 [8]: 14 µM
- IC50 [9]: 4.6 µM
- IC50 [10]: 7.2 µM
- IC50 [11]: 0.12 µM
- IC50 [12]: 0.08 µM
- IC50 [13]: 11 µM
- IC50 [14]: 6.2 µM
- IC50 [15]: 13 µM
- IC50 [16]: 4 µM
- IC50 [17]: > 5 µM
- IC50 [18]: 7 µM
- IC50 [19]: 5.6 µM
- IC50 [20]: 2.3 µM

Structure (SMILES): CN(C)c1ncnc2c1ncn2Cc1ccc(Cl)cc1
- IC50 [1]: > 25 µM

Structure (SMILES): CCc1ccc(Cn2cnc3c(N(C)C)nc(Cl)nc32)cc1
- IC50 [3]: 3.5 µM
- IC50 [4]: 0.4 µM
- IC50 [5]: 3.9 µM
- IC50 [6]: 7 µM
- IC50 [7]: 0.2 µM
- IC50 [1]: 0.08 µM
- IC50 [8]: 4.6 µM
- IC50 [9]: 4 µM
- IC50 [10]: 4 µM
- IC50 [11]: 0.5 µM
- IC50 [12]: 0.08 µM
- IC50 [13]: 2.8 µM
- IC50 [14]: 5.6 µM
- Inhibition [21]: 42%
- IC50 [17]: 0.3 µM
- IC50 [18]: 3.3 µM
- Inhibition [22]: 30%
- IC50 [23]: 4 µM
- IC50 [19]: 8 µM
- IC50 [20]: 4.9 µM

Structure (SMILES): CN(C)c1nc(Cl)nc2c1ncn2Cc1ccc(C(C)(C)C)cc1
- IC50 [1]: 0.44 µM

Structure (SMILES): COc1cccc(Cn2cnc3c(N(C)C)nc(Cl)nc32)c1
- IC50 [1]: 2 µM

Structure (SMILES): CN(C)c1nc(Cl)nc2c1ncn2Cc1ccccc1
- IC50 [1]: 0.82 µM

Structure (SMILES): CN(C)c1ncnc2c1ncn2Cc1cccc(N)c1
- IC50 [1]: 50 µM

Structure (SMILES): CN(C)c1ncnc2c1ncn2Cc1cccc(Br)c1
- IC50 [1]: 14.4 µM

Structure (SMILES): Cc1ccc(Cn2cnc3c(N(C)C)ncnc32)cc1
- IC50 [1]: 8.6 µM

Structure (SMILES): CN(C)c1nc(Cl)nc2c1ncn2Cc1ccc([N+](=O)[O-])cc1
- IC50 [1]: 0.51 µM

Structure (SMILES): CN(C)c1ncnc2c1ncn2Cc1ccc(OCc2ccccc2)cc1
- IC50 [24]: Not Active

Structure (SMILES): Cc1cccc(Cn2cnc3c(N(C)C)nc(Cl)nc32)c1
- IC50 [1]: 0.6 µM

Structure (SMILES): CN(C)c1ncnc2c1ncn2Cc1ccc(N)cc1
- IC50 [24]: Not Active

Structure (SMILES): CN(C)c1ncnc2c1ncn2Cc1cccc(C#N)c1
- IC50 [24]: Not Active

Structure (SMILES): CC(C)c1ccc(Cn2cnc3c(N(C)C)nc(Cl)nc32)cc1
- IC50 [3]: 4 µM
- IC50 [4]: < 1 µM
- IC50 [5]: 4.5 µM
- IC50 [6]: 3.4 µM
- IC50 [7]: 0.2 µM
- IC50 [1]: 0.07 µM
- IC50 [8]: 7 µM
- IC50 [9]: 6.1 µM
- IC50 [10]: 7 µM
- IC50 [11]: < 1 µM
- IC50 [12]: 0.07 µM
- IC50 [13]: 1.2 µM
- IC50 [14]: 8 µM
- IC50 [15]: 6 µM
- IC50 [16]: 4.3 µM
- IC50 [17]: 0.5 µM
- IC50 [18]: 5.9 µM
- IC50 [23]: 8 µM
- IC50 [20]: 5.8 µM

Structure (SMILES): CN(C)c1ncnc2c1ncn2Cc1cccc(NC(=O)C(N)Cc2ccccc2)c1 (configuration not stated)
- IC50 [1]: 17 µM

Structure (SMILES): CN(C)c1ncnc2c1ncn2Cc1ccccc1
- IC50 [1]: 33 µM

Structure (SMILES): CN(C)c1ncnc2c1ncn2Cc1ccc(Cl)c(Cl)c1
- IC50 [1]: 2.5 µM

Structure (SMILES): CN(C)c1ncnc2c1ncn2Cc1ccc(F)cc1
- IC50 [24]: Not Active

Structure (SMILES): CN(C)c1ncnc2c1ncn2Cc1cccc(O)c1
- IC50 [24]: Not Active

Structure (SMILES): CN(C)c1ncnc2c1ncn2Cc1ccc(C#N)cc1
- IC50 [24]: Not Active

Now from value to compound, other results behind:

- IC50 [1]: 23 µM
Structure (SMILES): CN(C)c1ncnc2c1ncn2Cc1cccc(F)c1

- IC50 [1]: 19.6 µM
Structure (SMILES): CN(C)c1ncnc2c1ncn2Cc1cccc(C(F)(F)F)c1

- IC50 [1]: 0.3 µM
Structure (SMILES): CN(C)c1nc(Cl)nc2c1ncn2Cc1ccc(N)cc1

- IC50 [1]: 34 µM
Structure (SMILES): CN(C)c1ncnc2c1ncn2Cc1ccc(O)cc1

- IC50 [1]: 0.59 µM
Structure (SMILES): CN(C)c1nc(Cl)nc2c1ncn2Cc1cccc(Cl)c1

- IC50 [1]: 6.7 µM
Structure (SMILES): CN(C)c1ncnc2c1ncn2Cc1cccc(I)c1

- IC50 [24]: Not Active
Structure (SMILES): CC(=O)Nc1ccc(Cn2cnc3c(N(C)C)ncnc32)cc1

- IC50 [1]: 4.6 µM
Structure (SMILES): CN(C)c1ncnc2c1ncn2Cc1cc(Cl)cc(Cl)c1

- IC50 [4]: 2.1 µM
- IC50 [6]: 5.4 µM
- IC50 [1]: 0.12 µM
- IC50 [8]: > 5 µM
- IC50 [9]: > 2.5 µM
- IC50 [10]: 3.1 µM
- IC50 [11]: 3 µM
- IC50 [12]: 0.12 µM
- IC50 [13]: 2.5 µM
- IC50 [14]: 5.2 µM
- IC50 [15]: 4.5 µM
- IC50 [23]: > 2.5 µM
- IC50 [19]: > 5 µM
Structure (SMILES): CN(C)c1nc(Cl)nc2c1ncn2Cc1ccc(Cl)cc1
- Inhibition [25]: 42%
- Inhibition [26]: 12%
- Inhibition [27]: 32%
- Inhibition [28]: 31%
- Inhibition [29]: 40%
- Inhibition [30]: 35%

- IC50 [1]: 38 µM
Structure (SMILES): COc1ccc(Cn2cnc3c(N(C)C)ncnc32)cc1

- IC50 [1]: 13 µM
Structure (SMILES): CN(C)c1nc(Cl)nc2c1ncn2Cc1cccc(N)c1

- IC50 [1]: 1.1 µM
Structure (SMILES): CN(C)c1nc(Cl)nc2c1ncn2Cc1ccc2ccccc2c1

- IC50 [1]: 0.7 µM
Structure (SMILES): COc1ccc(Cn2cnc3c(N(C)C)nc(Cl)nc32)cc1

- IC50 [1]: 50 µM
Structure (SMILES): COc1cccc(Cn2cnc3c(N(C)C)ncnc32)c1

- IC50 [1]: 32 µM
Structure (SMILES): Cc1cccc(Cn2cnc3c(N(C)C)ncnc32)c1

- IC50 [24]: Not Active
Structure (SMILES): CN(C)c1ncnc2c1ncn2Cc1ccc([N+](=O)[O-])cc1

- IC50 [24]: Not Active
Structure (SMILES): CN(C)c1ncnc2c1ncn2Cc1cccc([N+](=O)[O-])c1

- IC50 [1]: 0.04 µM
Structure (SMILES): CC(C)S(=O)(=O)n1c(N)nc2ccc(/C(=N/O)c3ccccc3)cc21 [ENVIROXIME]

- IC50 [1]: 0.32 µM
Structure (SMILES): CN(C)c1nc(Cl)nc2c1ncn2Cc1ccc(Cl)c(Cl)c1
